The RNAGym collection of RNA variant scans (doi:10.1038/nmeth.2970)

B1: NELF-E aptamer (parent)
chain: CCCAACGACUGCCGAGCGAGAUUACGCUUGAGCGCCCCACUGAGGAUGCCCACGGGCGAUUGGGGCACGG

Variants of: B1
Experiment: HiTS-RAP
Conditions: with NELF-E (Drosophila)
Outline: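 Kd came from weighted Hill fits to the first binding curve, with intensities normalised to sequencing intensity and averaged per sequence, keeping only fits whose variance was below 1,000,000. That curve was imaged on an Illumina GAIIx flowcell, where sequenced aptamer DNA templates with a T7 promoter and ter site had been transcribed in situ by T7 RNA polymerase and halted by GST-Tus (30 minutes, 37°C). Before each image, clusters equilibrated for 30 minutes at room temperature with NELF-E-mOrange at 0.064 to 1000 nM in HEPES binding buffer.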
CCCAACGACUGCGGAGCAAGAUUACGCUUGAGCGCCCCACUGAGGAUGCCCACGGGCGAUUGGGGCACGG was tested, and the Kd was 5.31 nM.
In the case of CCCAACGACUGCGGAGCUAGAUUACGCUUGAGCGCCCCACUGAGGAUGCCCACGGGCGAUUGGGGCACGG, the Kd is reported as 6.2 nM.
For CCCAACGACUGCGGAGCGAGAUUACGCUUGAGCGCCCCACUGAGGAUGCCCACGGGCGAUUGGGGUACGG, the Kd was 5.32 nM.
Work on CCCAACGACUGCGGAGCGAGAUUACGCUUGAGCUCCCCACUGAGGAUGCCCACGGGCGAUUGGGGCACGG yielded a Kd of 5.43 nM.
Work on CCCAACGACUGCGGAGCGAGAUUACGCUUGAGCACCCCACUGAGGAUGCCCACGGGCGAUUGGGGCACGG yielded a Kd of 8.12 nM.
In the case of CCCAACGACUGCGGAGCGAGAUUACGCUUGAACGCCCCACUGAGGAUGCCCACGGGCGAUUGGGGCACGG, the Kd is reported as 4.64 nM.
With CCCAACGACUGCGGAGGGAGAUUACGCUUGAGCGCCCCACUGAGGAUGCCCACGGGCGAUUGGGGCACGG the Kd was 4.68 nM.
Work on CCCAACGACUGCGGAGUGAGAUUACGCUUGAGCGCCCCACUGAGGAUGCCCACGGGCGAUUGGGGCACGG yielded a Kd of 5.43 nM.
CCCAACGACUGCGGAGCGAGAUUACGCUUUAGCGCCCCACUGAGGAUGCCCACGGGCGAUUGGGGCACGG gave a Kd of 6.03 nM.
Variant CCCAACGACUGCGGAGCGAGAUUACGCUUAAGCGCCCCACUGAGGAUGCCCACGGGCGAUUGGGGCACGG has a Kd of 4.93 nM.
With CCCAACGACUGCGGAGCGAGAUUACGCCUGAGCGCCCCACUGAGGAUGCCCACGGGCGAUUGGGGCACGG the Kd was 8.82 nM.
Variant CCCAACGACUGCGGAGCGAGAUUACGCAUGAGCGCCCCACUGAGGAUGCCCACGGGCGAUUGGGGCACGG has a Kd of 4.22 nM.
For CCCAACGACUGCGGAGCGAGAUUACGCGUGAGCGCCCCACUGAGGAUGCCCACGGGCGAUUGGGGCACGG, the Kd was 6.99 nM.
CCCAACGACUGCGGAGCGAGAUUACGCUUGAGCGUCCCACUGAGGAUGCCCACGGGCGAUUGGGGCACGG gave a Kd of 14.4 nM.
Work on CCCAACGACUGCGGAGCGAGAUUACGCUUGAGCGCCCCACUGAGGAUGCCCACGGGCGAUUGGGUCACGG yielded a Kd of 6.4 nM.
With CCCAACGACUGCGGAGCGAGAUUACGCUUGAGCGCCCCACUGAGGAUGCCCACGGGCGAUUGGGACACGG the Kd was 5.31 nM.
CCCAACGACUGCGGAGCGAGAUUACGCUUGAGCGCCCCACUGAGGAUGCCCACGGGCGAUUGGGGCUCGG was tested, and the Kd was 7.5 nM.
Variant CCCAACGACUGCGGAGCGAGAUUACGCUUGAGCGCCCCACUGAGGAUGCCCACGGGCGAUUGGGGCGCGG has a Kd of 5.62 nM.
CCCAACGACUGCGGAGCGAGAUUACGCUUGAGCGCCCCACUGAGGAUGCCCAGGGGCGAUUGGGGCACGG was tested, and the Kd was 7.39 nM.
Work on CCCAACGACUGCGGAGCGAGAUUACGCUUGAGCGCCCCACUGAGGAUGCCCAUGGGCGAUUGGGGCACGG yielded a Kd of 3.49 nM.
CCCAACGACUGCGGAGCGAGAUUACGCUUGAGCGCCCCACUGAGGAUGCCCACAGGCGAUUGGGGCACGG showed a Kd of 13.8 nM.
CCCAACGACUGCGGAGCGAGAUUACGCUUGAGCGCCCCACUGAGGAUGCCCACUGGCGAUUGGGGCACGG showed a Kd of 7.78 nM.
In the case of CCCAACGACUGCGGAGCGAGAUGACGCUUGAGCGCCCCACUGAGGAUGCCCACGGGCGAUUGGGGCACGG, the Kd is reported as 5.29 nM.
CCCAACGACUGCGGAGCGAGAUAACGCUUGAGCGCCCCACUGAGGAUGCCCACGGGCGAUUGGGGCACGG was tested, and the Kd was 5.32 nM.
CCCAACGACUGCGGAGCGAGAUCACGCUUGAGCGCCCCACUGAGGAUGCCCACGGGCGAUUGGGGCACGG gave a Kd of 5.7 nM.
CCCAACGACUGCGGAGCGAGAUUAUGCUUGAGCGCCCCACUGAGGAUGCCCACGGGCGAUUGGGGCACGG was tested, and the Kd was 5.55 nM.
For CCCAACGACUGCGGAGCGAGAUUAGGCUUGAGCGCCCCACUGAGGAUGCCCACGGGCGAUUGGGGCACGG, the Kd was 5.76 nM.
Work on CCCAACGACUGCGGAGCGAGAUUACGCUUGAGCGCCCCAGUGAGGAUGCCCACGGGCGAUUGGGGCACGG yielded a Kd of 5.72 nM.
For CCCAACGACUGCGGAGCGAGAUUACGCUUGAGCGCCACACUGAGGAUGCCCACGGGCGAUUGGGGCACGG, the Kd was 21.7 nM.
For CCCAACGACUGCGGAGCGAGAUUACGCUUGAGCGCCGCACUGAGGAUGCCCACGGGCGAUUGGGGCACGG, the Kd was 6.46 nM.
For CCCAACGACUGCGGAGCGAGAUUACGCUUGAGCGCCUCACUGAGGAUGCCCACGGGCGAUUGGGGCACGG, the Kd was 10.3 nM.
CCCAACGACUGCGGAGCGAGAUUACGCUUGAGCGCCCCACUGAGGAAGCCCACGGGCGAUUGGGGCACGG gave a Kd of 11.8 nM.
For CCCAACGACUGCGGAGCGAGAUUACGCUUGAGCGCCCCACUGAGGAUGCCUACGGGCGAUUGGGGCACGG, the Kd was 6.36 nM.
In the case of CCCAACGACUGCGGAGCGAGAUUACGCUUGAGCGCCCCACUGAGGAUGCCCACGGGUGAUUGGGGCACGG, the Kd is reported as 6.43 nM.
Variant CCCAACGACUGCGGAGCGAGAUUACGCUUGAGCGCGCCACUGAGGAUGCCCACGGGCGAUUGGGGCACGG has a Kd of 6.08 nM.
Work on CCCAACGACUGCGGAGCGAGAUUACGCUUGAGCGCUCCACUGAGGAUGCCCACGGGCGAUUGGGGCACGG yielded a Kd of 7.49 nM.
CCCAACGACUGCGGAUCGAGAUUACGCUUGAGCGCCCCACUGAGGAUGCCCACGGGCGAUUGGGGCACGG showed a Kd of 6.25 nM.
CCCAACGACUGCGGAACGAGAUUACGCUUGAGCGCCCCACUGAGGAUGCCCACGGGCGAUUGGGGCACGG showed a Kd of 6.87 nM.
With CCCAACGACUGCGGAGCGAGAUUACGUUUGAGCGCCCCACUGAGGAUGCCCACGGGCGAUUGGGGCACGG the Kd was 4.45 nM.
